Among the data in ChEMBL document CHEMBL3425405, “Discovery of Small Molecules for Up-Regulating the Translation of Antiamyloidogenic Secretase, a Disintegrin and Metalloproteinase 10 (ADAM10), by Binding to the G-Quadruplex-Forming Sequence in the 5' Untranslated Region (UTR) of Its mRNA” (J Med Chem, 2015) are Kd, Activity and IC50 values, retold here.

Activity calls are given as the source filed them. The rule behind the calls is not given here.

The Kd is the equilibrium constant for the complex coming apart. Read a low Kd as a tighter complex. What is called IC50 is the concentration at which inhibition is half-maximal.

Data set [1] is described as follows: Binding affinity to 5'-end biotinylated ADAM10 A10-RNA QGRS (unknown origin) by surface plasmon resonance assay method. The gist of the method:
(§1)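 SPR with 5′-biotinylated A10-RNA-Wt or A10-RNA-Mut immobilized on a neutravidin chip in running buffer (50 mM Tris-HCl pH 7.5, 100 mM KCl). Ligand serial dilutions in running buffer injected at 20 μL/min for association, then dissociation. Chip regenerated with 50 mM NaOH between runs.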
A general note: In SPR one partner is held on a chip, and binding of the other changes the refractive index at the surface.

Data set [2] in a line: Binding affinity to 5'-end biotinylated ADAM10 A10-mutant RNA QGRS (unknown origin) by surface plasmon resonance assay method. The method, boiled down:
as §1

The subject of a further data set is HeLa. Nature of the data set: Binding affinity to ADAM10 A10-RNA QGRS (unknown origin) transfected in human HeLa cells assessed as increase in ADAM10 translation efficiency at 2 uM after 24 hrs by Renilla/firefly dual luciferase reporter assay. Format: cell-based. The method, boiled down:
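HeLa cells transfected with 0.8 μg A10-Wt, A10-Mut or A10-Del plasmid (G-quadruplex motif upstream of Renilla in psiCHECK-2). Screening: 24 h at a single 2 μM concentration. Follow-up: plasmid for 12 h, then 0, 0.5, 1 or 2.5 μM for 24 h. Renilla normalized to firefly, relative to untreated control; mean ± SD of three independent measurements.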
(In general: Reporter assays use an easily measured gene product as a stand-in for the process of interest.)

Data set [3] can be described thus: Toxicity against APP expressing HEK cells assessed as reduction in cell viability after 48 hrs by MTT assay. Format: cell-based, HEK293. Particulars: human. On the technique in general: Tetrazolium dyes change colour on reduction, which living cells bring about.
Data set [4] in a line: Toxicity against human HeLa cells assessed as reduction in cell viability after 24 hrs by MTT assay. It counts as cell-based.

With `CCn1c2ccccc2c2cc(/C=C/c3cc(N4CCN(CCO)CC4)c4ccccc4[n+]3C)ccc21`, the Kd in data set [1] came to 32.1 µM. Moreover, in data set [2], the result was inactive.
For the compound `CN1CCN(c2cc(/C=C/c3ccccc3)[n+](C)c3ccccc23)CC1`, in data set [1], binding was put at a Kd of 33.3 µM. Besides, in the data set with HeLa, the Activity stood at 91.5%. For the same compound, in data set [3], the half-maximal inhibitory concentration (IC50) at 48 h worked out at 36.3 µM. Also, in data set [4], the 50% inhibitory concentration (IC50) at 24 h is more than 50 µM. In addition, the result in data set [2] was inactive.
In data set [1], `CCn1c2ccccc2c2cc(/C=C/c3cc(N4CCN(CCCN(C)C)CC4)c4ccccc4[n+]3C)ccc21` returned a Kd of 45 µM. The outcome in data set [2] was inactive.
Consider `CN1CCN(c2cc(/C=C/c3ccc(N4CCOCC4)cc3)[n+](C)c3ccccc23)CC1`, for which, in data set [1], the Kd was determined as 2.6 µM. For the same compound, the Activity with HeLa was 137%. The IC50 at 48 h in data set [3] amounted to 29.3 µM. Also, in data set [4], the IC50 at 24 h is more than 50 µM. In data set [2], the outcome was inactive.
For the compound `COc1cc(/C=C/c2cc(N3CCN(C)CC3)c3ccccc3[n+]2C)ccc1N1CCOCC1`, binding in data set [1] was characterised by a dissociation constant (Kd) of 33 µM. Also, the outcome in data set [2] was inactive.
On the same counts, the results for `CCn1c2ccccc2c2cc(/C=C/c3cc(N4CCCCC4)c4ccccc4[n+]3C)ccc21` are more than 50 µM and “inactive”.
On the same counts, the results for `CCn1c2ccccc2c2cc(/C=C/c3cc(N4CCN(C)CC4)c4ccccc4n3)ccc21` are more than 50 µM and “inactive”.
On the same counts, the results for `COc1cc(/C=C/c2cc(N3CCN(C)CC3)c3ccccc3[n+]2C)cc(OC)c1OC` are 10.9 µM and “inactive”.
The compound `COc1cc(/C=C/c2cc(N3CCOCC3)c3ccccc3[n+]2C)cc(OC)c1O` yielded a Kd in data set [1] of 27.1 µM. Also, the result in data set [2] was inactive.
Compound `CN1CCN(c2cc(/C=C/c3cc4ccccc4[nH]3)[n+](C)c3ccccc23)CC1` had a Kd in data set [1] of 1.8 µM. In the data set on HeLa, the Activity was 116%. In addition, the IC50 at 48 h in data set [3] was 18.6 µM. In addition, in data set [4], the IC50 at 24 h is more than 50 µM. Also, the result in data set [2] was inactive.
Consider `CCn1c2ccccc2c2cc(/C=C/c3ccc4ccccc4n3)ccc21`, for which, in data set [1], the Kd was more than 50 µM. For the same compound, in data set [2], the result was inactive.
On the same counts, the results for `CCn1c2ccccc2c2cc(/C=C/c3cc(N4CCN(CCN(C)C)CC4)c4ccccc4[n+]3C)ccc21` are more than 50 µM and “inactive”.
On to `C[n+]1c(/C=C/c2cc([N+](=O)[O-])ccc2O)cc(N2CCOCC2)c2ccccc21`, for which the Kd in data set [1] is more than 50 µM. In data set [4], the IC50 at 24 h turned out to be 17.3 µM. In addition, in data set [2], the result was inactive.
In the case of `COc1cc(/C=C/c2cc(N3CCN(C)CC3)c3ccccc3[n+]2C)ccc1F`, in data set [1], the Kd amounted to 11.7 µM. Moreover, in data set [2], the result was inactive.
`C[n+]1c(/C=C/c2ccccc2)ccc2ccccc21`: the Kd in data set [1] is more than 50 µM. Further, in the data set on HeLa, the Activity is 101%. The IC50 at 48 h in data set [3] was more than 50 µM. Also, the IC50 at 24 h in data set [4] is more than 50 µM. Further, in data set [2], the outcome was inactive.
With `CN1CCN(c2cc(/C=C/c3ccc(O)cc3)[n+](C)c3ccccc23)CC1`, the Kd in data set [1] was found to be 8.4 µM. The outcome in data set [2] was inactive.
On the same counts, the results for `C[n+]1c(/C=C/c2ccc(O)cc2)ccc2ccccc21` are 15.9 µM and “inactive”.
On the same counts, the results for `C[n+]1c(/C=C/c2cc([N+](=O)[O-])ccc2O)ccc2ccccc21` are 46.3 µM and “inactive”.
For `COc1cc(/C=C/c2ccc3ccccc3[n+]2C)cc(OC)c1OC`, the Kd in data set [1] turned out to be 9.3 µM. Moreover, the outcome in data set [2] was inactive.
`CN1CCN(c2cc(/C=C/c3ccc(N4CCOCC4)cc3)nc3ccccc23)CC1` registered a Kd in data set [1] of 47.6 µM. In addition, the outcome in data set [2] was inactive.
On the same counts, the results for `CCn1c2ccccc2c2cc(/C=C/c3cc(N4CCCCC4)c4ccccc4n3)ccc21` are more than 50 µM and “inactive”.
`COc1cc(/C=C/c2cc(N3CCN(C)CC3)c3ccccc3[n+]2C)cc(OC)c1O` displayed a Kd in data set [1] of 16.5 µM. In the data set with HeLa, the Activity came out at 108%. Besides, in data set [3], the IC50 at 48 h was 25.8 µM. Also, the IC50 at 24 h in data set [4] was more than 50 µM. Also, the result in data set [2] was inactive.
On the same counts, the results for `C[n+]1c(/C=C/c2ccc(N3CCOCC3)cc2)ccc2ccccc21` are 15.8 µM, 92%, 23.3 µM, 43.4 µM and “inactive”.
Regarding `COc1cc(/C=C/c2ccc3ccccc3[n+]2C)cc(OC)c1O`, the Kd in data set [1] amounted to 20.5 µM. The result in data set [2] was inactive.
For the compound `CN1CCN(c2cc(/C=C/c3cc([N+](=O)[O-])ccc3O)[n+](C)c3ccccc23)CC1`, the Kd in data set [1] is 16.3 µM. In the data set with HeLa, the Activity came out at 98.7%. In addition, the IC50 at 48 h in data set [3] was determined as 21.5 µM. The IC50 at 24 h in data set [4] is more than 50 µM. Besides, the result in data set [2] was inactive.
Turning to `COc1cc(/C=C/c2ccc3ccccc3[n+]2C)ccc1F`, the Kd in data set [1] was found to be 18 µM. In addition, the result in data set [2] was inactive.
In turn, `C[n+]1c(/C=C/c2cc3ccccc3[nH]2)ccc2ccccc21` came in with a Kd in data set [1] of 3.4 µM. Besides, in the data set on HeLa, the Activity was found to be 119%. Moreover, the IC50 at 48 h in data set [3] was 12.4 µM. Besides, the IC50 at 24 h in data set [4] was more than 50 µM. The result in data set [2] was inactive.
Compound `COc1cc(/C=C/c2ccc3ccccc3[n+]2C)ccc1N1CCOCC1` displayed a Kd in data set [1] of 28.2 µM. Moreover, in the data set on HeLa, the Activity was 102%. Moreover, the IC50 at 48 h in data set [3] worked out at 49.1 µM. Moreover, in data set [4], the IC50 at 24 h was 32.8 µM. Also, in data set [2], the outcome was inactive.
In data set [1], `COc1cc(/C=C/c2cc(N3CCCCC3)c3ccccc3[n+]2C)cc(OC)c1O` displayed a Kd of 25 µM. Besides, the result in data set [2] was inactive.
On the same counts, the results for `C[n+]1c(/C=C/c2cc([N+](=O)[O-])ccc2O)cc(N2CCCCC2)c2ccccc21` are more than 50 µM and “inactive”.
